# Source: ChEMBL document CHEMBL3352283, “Benzodioxane-benzamides as new bacterial cell division inhibitors” (Eur J Med Chem, 2015)
# Calls of active or inactive are those of the source. No cut-off for these calls is given here.
# Assays:
# Staphylococcus aureus [1] = assay: Antibiotic activity against Staphylococcus aureus assessed as growth inhibition after 2 days by optical microscopy; type: functional; conditions: 48 h
# Escherichia coli = assay: Antibiotic activity against Escherichia coli DH5alpha assessed as growth inhibition after 2 days by optical microscopy; type: functional; conditions: DH5[alpha], 48 h
# Staphylococcus aureus [2] = assay: Antibiotic activity against Staphylococcus aureus assessed as growth inhibition after compound washout by optical microscopy; type: functional
# [3] = Therapeutic index, ratio of TD90 for human MRC5 cells to MBC for Staphylococcus aureus; type: cell-based; conditions: read-out: TI
# In short: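 Therapeutic index calculated as MRC-5 TD90 (MTT assay) divided by MBC measured after washout regrowth test.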
# [4] = (§1) Cytotoxicity against human MRC5 cells assessed as reduction in cell viability after 24 hrs by MTT assay; type: cell-based; conditions: MRC5 cells, read-out: TD50
# In short: (§2)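 Vero or MRC-5 cells kept in DMEM with 10% heat-inactivated calf serum, 37 °C, 5% CO₂; compound-treated cells given MTT for 3 h at 37 °C, then DMSO 10 min, absorbance at 570 nm; cytotoxicity % = 100 − (sample OD/untreated OD) × 100; TD50/TD90 = dose cutting viability 50% or 90%.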
# MRC5 = assay: as §1; type: cell-based; conditions: mrc5, 24 h; in short: as §2
# [5] = (§3) Cytotoxicity against african green monkey Vero cells assessed as reduction in cell viability after 24 hrs by MTT assay; type: cell-based; conditions: chlorocebus sabaeus, Vero cells; read-out: TD50; in short: as §2
# Vero = assay: as §3; type: cell-based; conditions: chlorocebus sabaeus, vero, 24 h; in short: as §2
# Staphylococcus aureus [6] = assay: Antibiotic activity against Staphylococcus aureus assessed as ballooning of cocci at 1 to 4 times MIC concentration by phase-contrast microscopy; type: functional, organism-based
SMILES,MIC (Staphylococcus aureus [1]) [µg/mL],MIC (Escherichia coli) [µg/mL],MBC (Staphylococcus aureus [2]) [µg/mL],selectivity ratio [3],CC50 at 24 h [4] [µg/mL],TD90 (MRC5) [µg/mL],CC50 at 24 h [5] [µg/mL],TD90 (Vero) [µg/mL],Activity (Staphylococcus aureus [6])
NC(=O)c1c(F)ccc(OCC2COc3ccc(Cl)cc3O2)c1F (racemic),0.5,> 100,0.5,> 1600,500,> 800,450,> 800,Active
NC(=O)c1c(F)ccc(OCC2COc3ccccc3O2)c1F (racemic),5,> 100,80,,,,,,
NC(=O)c1c(F)ccc(OCC2COc3cc(Cl)ccc3O2)c1F (racemic),1,> 100,2.5,320,650,800,550,800,
NC(=O)c1c(F)ccc(OC[C@H]2COc3ccc(Cl)cc3O2)c1F,1,> 100,2.5,> 320,400,> 800,> 200,> 200,
CCCCCCCCCOc1ccc(F)c(C(=O)NCCO)c1F,> 100,> 100,,,,,,,
NC(=O)c1c(F)ccc(OC[C@@H]2COc3ccc(Cl)cc3O2)c1F,0.25,> 100,0.5,> 1600,600,> 800,> 200,> 200,
CCCCCCCCCOc1ccc(F)c(C(=O)NCCN)c1F,10,20,,,35,80,60,120,

# More lines, main results first:
MIC (Staphylococcus aureus [1]) [µg/mL],MIC (Escherichia coli) [µg/mL],SMILES,MBC (Staphylococcus aureus [2]) [µg/mL],selectivity ratio [3],CC50 at 24 h [4] [µg/mL],TD90 (MRC5) [µg/mL],CC50 at 24 h [5] [µg/mL],TD90 (Vero) [µg/mL],Activity (Staphylococcus aureus [6])
> 100,> 100,NCC(O)COCCCCOc1ccc(F)c(C(N)=O)c1F (racemic),,,,,,,
> 100,> 100,CCCCCCCCCOc1ccc(F)c(C(=O)NCCNC(=O)c2c(F)ccc(OCCCCCCCCC)c2F)c1F,,,,,,,
> 100,> 100,NC(=O)c1c(F)ccc(OCCCCOCC(O)CO)c1F (stereo not given),,,,,,,
> 100,> 100,CCCCCCCCCOc1ccc(F)c(C#N)c1F,,,,,,,
> 100,> 100,CCCCCCCCCOc1ccc(F)c(C2=NCCO2)c1F,,,,,,,
0.1,> 100,CCCCCCCCCOc1ccc(F)c(C(N)=O)c1F,0.25,> 800,100,> 200,90,> 200,
20,> 100,NCCNC(=O)c1c(F)ccc(OCC2COc3ccccc3O2)c1F (stereo not given),40,,,,,,
